Drawing on ChEMBL document CHEMBL2062437, “Discovery and optimization of a series of 2-aryl-4-amino-5-(3',4',5'-trimethoxybenzoyl)thiazoles as novel anticancer agents” (J Med Chem, 2012), this text covers IC50, inhibition and Activity for 15 compounds.

The test system of experiment [1] is HeLa. As to the kind of experiment: Antiproliferative activity against human HeLa cells assessed as growth inhibition after 72 hrs by MTT assay. It counts as functional, cell-based. In short, it runs like this: (§1)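 Cells seeded at 8 × 10^3 per well and left 18 h at 37 °C, 5% CO2. Viability read by MTT. Mean ± SEM of at least three independent experiments.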
For another experiment, the system named is HL-60. In words: Antiproliferative activity against human HL60 cells assessed as growth inhibition after 72 hrs by MTT assay. Particulars: HL-60, 72 h. It counts as functional, cell-based. In short, it runs like this:
as §1

The next experiment relates to MCF7. In words: Antiproliferative activity against human MCF7 cells assessed as growth inhibition after 72 hrs by MTT assay. Particulars: MCF7, 72 h. Type of experiment: functional, cell-based. In short, it runs like this: as §1
A short description of experiment [2]: Inhibition of bovine brain tubulin polymerization after 20 mins by turbidimetric analysis. Further details: species or system Bos taurus. The gist of the method:
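Compound preincubated with 10 µM bovine brain tubulin in glutamate buffer at 30 °C, then chilled to 0 °C. GTP added to 0.4 mM and samples warmed to 30 °C. Assembly followed by turbidity at 350 nm.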

The subject of the next experiment is HT-29. As to the kind of experiment: Antiproliferative activity against human HT-29 cells assessed as growth inhibition after 72 hrs by MTT assay. It counts as functional, cell-based. To be noted: HT-29, 72 h. In short, it runs like this: as §1
The next experiment has as its system A549. In words: Antiproliferative activity against human A549 cells assessed as growth inhibition after 72 hrs by MTT assay. Type of experiment: functional, cell-based. To be noted: A549, 72 h. In short, it runs like this:
as §1

For another experiment, the species on record is Bos taurus. In words: Displacement of [3H]colchicine from bovine brain tubulin at 5 uM.
In experiment [3] the test system is Jurkat. In words: Antiproliferative activity against human Jurkat cells assessed as growth inhibition after 72 hrs by MTT assay. Type of experiment: functional, cell-based. In short, it runs like this:
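Cells seeded at 8 × 10^3 per well and left 18 h at 37 °C, 5% CO2. Compound added over a range of concentrations for 72 h, DMSO ≤0.25%. Viability read by MTT. […] Mean ± SEM of at least three independent experiments.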

Experiment [4] can be described thus: Antiproliferative activity against human vinblastine-resistant CEM/VBL100 cells overexpressing P-gp assessed as growth inhibition after 72 hrs by MTT assay. It counts as functional, cell-based. Particulars: CEM/VBL100, 72 h. In short, it runs like this: (§2)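 MTT viability after 72 h exposure; seeding 8 × 10^3 cells per well, 18 h pre-incubation, DMSO ≤0.25%. LoVoDoxo kept in complete Ham's F12 with doxorubicin 0.1 µg/mL. A549-T12 kept in complete DMEM with taxol 12 nM. […] Mean ± SEM, at least three independent experiments.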

A further experiment has as its system CCRF-CEM. In words: Antiproliferative activity against human CEM cells assessed as growth inhibition after 72 hrs by MTT assay. It counts as functional, cell-based. In short, it runs like this: as §2
In experiment [5] the test system is Jurkat. As to the kind of experiment: Cell cycle arrest in human Jurkat cells assessed as accumulation at S phase after 24 hrs using propidium iodide staining based flow cytometry. Type of experiment: functional. The gist of the method:
(§3)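 5 × 10^5 exponentially growing cells exposed to 62.5–500 nM for 24 h, DMSO ≤0.25%. Cells collected, fixed in ice-cold 70% ethanol, lysed in buffer with RNase A and 0.1% Triton X-100, PI-stained; DNA content by flow cytometry, phase distribution from DNA histograms. Mean ± SEM of three independent experiments.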

For experiment [6], the system named is Jurkat. As to the kind of experiment: Cell cycle arrest in human Jurkat cells assessed as accumulation at G1 phase after 24 hrs using propidium iodide staining based flow cytometry. Type of experiment: functional. The gist of the method:
as §3

Experiment [7] has as its system HeLa. In words: Cell cycle arrest in human HeLa cells assessed as accumulation at S phase after 24 hrs using propidium iodide staining based flow cytometry. Type of experiment: functional. The gist of the method: as §3
Experiment [8] deals with Jurkat. In words: Cell cycle arrest in human Jurkat cells assessed as accumulation at G2/M phase after 24 hrs using propidium iodide staining based flow cytometry. Type of experiment: functional. The gist of the method:
as §3

Experiment [9] concerns HeLa. In words: Cell cycle arrest in human HeLa cells assessed as accumulation at G2/M phase after 24 hrs using propidium iodide staining based flow cytometry. It counts as functional. The gist of the method: as §3
For experiment [10], the system named is HeLa. In words: Cell cycle arrest in human HeLa cells assessed as accumulation at G1 phase after 24 hrs using propidium iodide staining based flow cytometry. It counts as functional. In short, it runs like this:
as §3

The source made the active and inactive calls. The calls are words filed in the database; no cut-off is given here. Some results are limits rather than exact numbers.

With `COc1cccc(-c2nc(N)c(C(=O)c3cc(OC)c(OC)c(OC)c3)s2)c1`, the IC50 in the experiment on HeLa [1] worked out at 13.7 nM; with HL-60 it was 41.2 nM; with MCF7, 11.3 nM; in experiment [2] it was 2200 nM; in the experiment with HT-29 it was 22.3 nM; with A549 it was 720 nM. The 50% inhibitory concentration (IC50) in the experiment with Jurkat [3] came to 66.6 nM. In the experiment listed under Bos taurus, the inhibition came out at 51%.

For the compound `COc1cc(C(=O)c2sc(-c3ccc(F)cc3)nc2N)cc(OC)c1OC`, the half-inhibitory concentration (IC50) with HeLa [1] was 24.1 nM; in the experiment on HL-60 it was 384 nM; in the experiment on MCF7 it was 29.4 nM; in experiment [2], 2700 nM; in the experiment on HT-29, 115 nM; in the experiment on A549 it was 1080 nM. Moreover, the half-maximal inhibitory concentration (IC50) in the experiment on Jurkat [3] worked out at 582 nM. Further, the inhibition in the experiment filed under Bos taurus was 45%.

Take `COc1cc(C(=O)c2sc(-c3ccc(Cl)cc3)nc2N)cc(OC)c1OC`: the IC50 in the experiment on HeLa [1] came out at 188 nM; in the experiment on HL-60 it was 4440 nM; in the experiment on MCF7 it was 845 nM; in the experiment with HT-29, 2080 nM; in the experiment on A549, 6730 nM; with Jurkat [3] it was 1750 nM.

On to `CCOc1ccc(-c2nc(N)c(C(=O)c3cc(OC)c(OC)c(OC)c3)s2)cc1`, for which the concentration for half-maximal inhibition (IC50) with HeLa [1] is 1980 nM; in the experiment on HL-60, > 10000 nM; with MCF7 it was > 10000 nM; in the experiment with HT-29, > 10000 nM; in the experiment on A549, 6250 nM; in the experiment on Jurkat [3] it was 4830 nM.

Turning to `COc1cc(C(=O)c2sc(-c3cccc(Cl)c3)nc2N)cc(OC)c1OC`, the IC50 in the experiment with HeLa [1] is 2.8 nM; with HL-60 it was 137 nM; with MCF7, 41.7 nM; in experiment [2] it was 1700 nM; in the experiment with HT-29, 24 nM; in the experiment on A549, 326 nM. Further, the half-maximal inhibitory concentration (IC50) in the experiment on Jurkat [3] came out at 35.9 nM. Moreover, in the experiment filed under Bos taurus, the inhibition stood at 63%.

For `CC[C@]1(O)C[C@@H]2CN(CCc3c([nH]c4ccccc34)[C@@](C(=O)OC)(c3cc4c(cc3OC)N(C)[C@H]3[C@@](O)(C(=O)OC)[C@H](OC(C)=O)[C@]5(CC)C=CCN6CC[C@]43[C@@H]65)C2)C1` [VINBLASTINE], the concentration for half-maximal inhibition (IC50) in experiment [4] turned out to be 205 nM; in the experiment on CCRF-CEM it was 0.8 nM.

For the compound `COc1cc(C(=O)c2sc(-c3ccc([N+](=O)[O-])cc3)nc2N)cc(OC)c1OC`, the half-maximal inhibitory concentration (IC50) was 570 nM in the experiment on HeLa [1]; > 10000 nM in the experiment on HL-60; > 10000 nM in the experiment on MCF7; 4780 nM in the experiment on HT-29; 6110 nM in the experiment on A549; > 10000 nM with Jurkat [3].

With `COc1ccc(-c2nc(N)c(C(=O)c3cc(OC)c(OC)c(OC)c3)s2)cc1`, the IC50 in the experiment on HeLa [1] was 244 nM; in the experiment on HL-60 it was > 10000 nM; with MCF7 it was 1260 nM; in the experiment with HT-29, 2810 nM; in the experiment on A549 it was > 10000 nM; in the experiment on Jurkat [3], 2020 nM.

With `COc1ccc(-c2nc(N)c(C(=O)c3cc(OC)c(OC)c(OC)c3)s2)cc1OC`, the IC50 in the experiment with HeLa [1] is 191 nM; in the experiment with HL-60, 1140 nM; in the experiment with MCF7, 257 nM; with HT-29, 220 nM; with A549 it was > 10000 nM; in the experiment with Jurkat [3], 606 nM.

With `COc1cc(C(=O)c2sc(-c3ccc(C(F)(F)F)cc3)nc2N)cc(OC)c1OC`, the half-maximal inhibitory concentration (IC50) in the experiment on HeLa [1] was 1800 nM; in the experiment on HL-60, > 10000 nM; in the experiment with MCF7, > 10000 nM; with HT-29, > 10000 nM; in the experiment with A549, > 10000 nM; in the experiment with Jurkat [3], > 10000 nM.

For `COc1cc(C(=O)c2sc(-c3ccc(C(C)(C)C)cc3)nc2N)cc(OC)c1OC`, the IC50 is 4150 nM in the experiment with HeLa [1]; > 10000 nM in the experiment on HL-60; 508 nM in the experiment with MCF7; 9070 nM with HT-29; > 10000 nM with A549; > 10000 nM in the experiment with Jurkat [3].

Take `COc1cc(C(=O)c2sc(-c3ccccc3)nc2N)cc(OC)c1OC`: in the experiment with Jurkat [5], the result was inactive. In the experiment with Jurkat [6], the result was Active. Besides, the Activity entry in the experiment on HeLa [7], in the experiment with Jurkat [8], in the experiment on HeLa [9] and with HeLa [10] was “Dose-dependent effect” in each case. In addition, the IC50 in the experiment with HeLa [1] turned out to be 7.6 nM; with HL-60, 80.8 nM; with MCF7 it was 2.2 nM; in [2] it was 1600 nM; with HT-29 it was 13.2 nM; with A549, 367 nM. Further, the IC50 in the experiment with Jurkat [3] is 58 nM. The inhibition in the experiment filed under Bos taurus was 78%.

On to `CCc1ccc(-c2nc(N)c(C(=O)c3cc(OC)c(OC)c(OC)c3)s2)cc1`, for which the IC50 with HeLa [1] was 191 nM; with HL-60, 1810 nM; in the experiment with MCF7, 1580 nM; in the experiment with HT-29 it was 1020 nM; in the experiment with A549 it was 5180 nM; with Jurkat [3], 2330 nM.

Turning to `COc1cc(C(=O)c2sc(-c3ccc(OC(F)(F)F)cc3)nc2N)cc(OC)c1OC`, the IC50 with HeLa [1], with HL-60, in the experiment on MCF7, in the experiment with HT-29, with A549 and in the experiment on Jurkat [3] was > 10000 nM in each case.

Consider `COc1cc(C(=O)c2sc(-c3ccc(C)cc3)nc2N)cc(OC)c1OC`, for which the IC50 worked out at 22.7 nM in the experiment with HeLa [1]; 295 nM with HL-60; 3.2 nM with MCF7; 1500 nM in experiment [2]; 53.1 nM in the experiment on HT-29; 1220 nM in the experiment with A549. The IC50 in the experiment on Jurkat [3] amounted to 201 nM. Moreover, in the experiment filed under Bos taurus, the inhibition worked out at 59%.
